# Measurements taken from article PMC3773367 (Biochemistry, 2010).
# Numbering of substitutions follows the chain as printed. Names and notes keep the numbering of the source.
# B1: K16Q ArsA: ArsA with signature Lys16 (A1 half) changed to glutamine (protein, UniProt P08690 1-583, looked up, variant K16Q)
# Arsenical pump-driving ATPase: MQFLQNIPPYLFFTGQGGVGKTSISCATAIRLAEQGKRVLLVSTDPASNVGQVFSQTIGITIQAIASVPGLSALEIDPQAAAQQYRARIVDPIKGVLPDDVVSSINEQLSGACTTEIAAFDEFTGLLTDASLLTRFDHIIFDTAPTGHTIRLLQLPGAWSSFIDSNPEGASCLGPMAGLEKQREQYAYAVEALSDPKRTRLVLVARLQKSTLQEVARTHLELAAIGLKNQYLVINGVLPKTEAANDTLAAAIWEREQEALANLPADLAGLPTDTLFLQPVNMVGVSALSRLLSTQPVASPSSDEYLQQRPDIPSLSALVDDIARNEHGLIMLMGKGGVGKTTMAAAIAVRLADMGFDVHLTTSDPAAHLSMTLNGSLNNLQVSRIDPHEETERYRQHVLETKGKELDEAGKRLLEEDLRSPCTEEIAVFQAFSRVIREAGKRFVVMDTAPTGHTLLLLDATGAYHREIAKKMGEKGHFTTPMMLLQDPERTKVLLVTLPETTPVLEAANLQADLERAGIHPWGWIINNSLSIADTRSPLLRMRAQQELPQIESVKRQHASRVALVPVLASEPTGIDKLKQLAG
# B2: K335Q ArsA: ArsA with signature Lys335 (A2 half) changed to glutamine (protein, UniProt P08690 1-583, looked up, variant K335Q)
# Arsenical pump-driving ATPase: B1 Arsenical pump-driving ATPase with Q16K, K335Q
# B3: C113A/C422A: ArsA derivative lacking the Sb(III)-binding residues Cys113 and Cys422 (protein, UniProt P08690 1-583, looked up, variant C113A C422A)
# Arsenical pump-driving ATPase: B1 Arsenical pump-driving ATPase with Q16K, C113A, C422A
# Assays:
# ThArsA [1] = experiment: Photoaffinity labelling with increasing 8-azido[γ-32P]ATP; format: binding; conditions: read-out: apparent Kd
# K16Q ThArsA = experiment: as above; format: binding; conditions: read-out: apparent Kd
# ThArsA [2] = format: biochemical; conditions: read-out: Km for ATP
# wild-type ArsA = wild-type ArsA (Escherichia coli, UniProt P08690); conditions: read-out: Km for ATP
# E. coli strain JM109 = experiment: Arsenite resistance assay; format: cell-based, Escherichia coli
# [3] = ATPase activity, NADH-coupled assay; format: biochemical, Escherichia coli; conditions: for ATPase activity relative to wild type: % of wild-type activity
# Sb = format: binding, Escherichia coli; conditions: 10 μM ArsA, 2 mM ATPγS, 2.5 mM MgCl2; Sb(III) per ArsA
# In short: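 Purified ArsA buffer-exchanged into 50 mM MOPS-KOH pH 7.5. Incubated 1 h on ice with 2 mM ATPγS, 2.5 mM MgCl2 and a range of potassium antimonyl tartrate concentrations. Unbound metalloid removed on a spin gel-filtration column in the same buffer. Eluate diluted in 2% HNO3 and antimony measured by ICP-MS against an antimony standard. Binding expressed as a function of Sb(III) concentration.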
# Sequence of wild-type ArsA (P08690 whole entry): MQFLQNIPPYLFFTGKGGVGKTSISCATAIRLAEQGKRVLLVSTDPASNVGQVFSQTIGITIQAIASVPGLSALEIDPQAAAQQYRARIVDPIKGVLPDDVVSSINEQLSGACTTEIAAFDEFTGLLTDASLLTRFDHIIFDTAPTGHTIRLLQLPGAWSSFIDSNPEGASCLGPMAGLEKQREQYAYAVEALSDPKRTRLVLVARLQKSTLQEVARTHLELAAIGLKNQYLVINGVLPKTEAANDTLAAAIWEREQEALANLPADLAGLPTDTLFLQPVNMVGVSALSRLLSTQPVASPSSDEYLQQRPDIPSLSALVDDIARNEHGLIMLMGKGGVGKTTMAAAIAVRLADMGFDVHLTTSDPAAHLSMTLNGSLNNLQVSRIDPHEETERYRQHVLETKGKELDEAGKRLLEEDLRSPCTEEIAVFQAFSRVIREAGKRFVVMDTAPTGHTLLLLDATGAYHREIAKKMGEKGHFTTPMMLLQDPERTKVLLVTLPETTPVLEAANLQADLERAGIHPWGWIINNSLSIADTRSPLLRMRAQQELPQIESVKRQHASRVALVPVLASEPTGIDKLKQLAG
molecule,measurement,setting,value
"[N-]=[N+]=Nc1nc2c(N)ncnc2n1[C@@H]1O[C@H](COP(=O)(O)OP(=O)(O)OP(=O)(O)O)[C@@H](O)[C@H]1O [8-azido[γ-32P]ATP, 8-azidoadenosine 5'-[γ-32P]triphosphate]",Kd,ThArsA [1],50 µM
same,Kd,K16Q ThArsA,55 µM
"Nc1ncnc2c1ncn2[C@@H]1O[C@H](COP(=O)(O)OP(=O)(O)OP(=O)(O)O)[C@@H](O)[C@H]1O [ATP, adenosine 5'-triphosphate]",Km,ThArsA [2],170 µM
same,Km,wild-type ArsA,170 µM
O=[As][O-].[Na+] [sodium arsenite],sodium arsenite concentration in which cells could grow,E. coli strain JM109; cells expressing wild-type arsA and arsB genes,5 mM
same,sodium arsenite concentration at which cells were sensitive,E. coli strain JM109; cells without an ars operon,1 mM
B1,ATPase activity relative to wild type,[3],70%
same,ATPase activity relative to wild type,[3]; listed as K16Q,approximately 70%
same,EC50,[3]; read-out: concentration of antimonite [Sb(III)] required for half-maximal activation,20 µM
same,reduction in the affinity of ATP,[3]; versus wild type,3 fold
B2,ATPase activity (in words),[3]; purified protein,inactive
B3,stoichiometry of Sb(III) binding,Sb,only background levels
